Calls of active or inactive are those of the source. No cut-off for these calls is given here.
Key:
[1] = system: Nucleic Acid; test: Binding affinity to calf thymus DNA assessed as DNA intercalation at 50 uM by circular dichroism spectra analysis; assay type: nucleic-acid assay; conditions: Bos taurus
How it was run: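 CD: 50 μM compound with 200 μM CT-DNA in BPE buffer, alone or plus 10 or 100 mM NaCl; spectra 480–230 nm, 10 mm quartz cell, 20 °C; compound without DNA as control for intrinsic CD.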

[2] = system: Nucleic Acid; test: Binding affinity to Poly (dAdT)2 DNA assessed as change in melting temperature at drug/base pair ratio of 0.1 by UV-visible spectrophotometric analysis; assay type: nucleic-acid assay
How it was run: (§1)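 Melting: 20 μM CT-DNA or poly(dAdT)2 alone or with compound (drug/base pair ratio 0.01−0.5) in BPE buffer (6 mM Na2HPO4, 2 mM NaH2PO4, 1 mM EDTA, pH 7.1); A260 read each minute from 20 to 100 °C at 1 °C/min; Tm from midpoint of hyperchromic transition (first-derivative plots); ΔTm = Tm[drug+DNA] − Tm[DNA alone].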

[3] = system: HCT-116; test: Induction of cell cycle arrest in human HCT116 cells assessed as accumulation at G2/M phase at 1 to 5 uM by propidium iodide based flow cytometry; assay type: functional; conditions: TDE = time-dependent effect
How it was run: (§2)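 HCT116 cells (2 × 10^5 per well) treated after 24 h with 1 or 5 μM for 24 and 48 h; floating and attached cells pooled, fixed in 70% ethanol, stained with 50 μg/mL propidium iodide plus RNase A; 20 000 events by flow cytometry; phase percentages from DNA histograms; duplicate, repeated at least twice.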

[4] = system: HCT-116; test: Induction of cell cycle arrest in human HCT116 cells assessed as accumulation at G2/M phase after 24 to 48 hrs by propidium iodide based flow cytometry; assay type: functional; how it was run: as §2
[5] = system: Nucleic Acid; test: Binding affinity to Poly (dAdT)2 DNA assessed as change in melting temperature at drug/base pair ratio of 0.25 by UV-visible spectrophotometric analysis; assay type: nucleic-acid assay; how it was run: as §1
[6] = system: HCT-116; test: Cytotoxicity against human HCT116 cells after 72 hrs by MTT assay; assay type: functional, cell-based; conditions: HCT-116, 72 h
How it was run: (§3)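 Cells seeded on day 0 at 1 × 10^4 to 3 × 10^4 cells/mL (adherent lines in DMEM, MOLT-4 in suspension in RPMI, 10% FBS, 37 °C, 5% CO2); 10-fold dilutions 10−8–10−4 M for 72 h; MTT, OD 570 nm; percentage growth versus time-zero and control; IC50 by linear regression; quadruplicate, at least two experiments.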

[7] = system: MCF7; test: Cytotoxicity against human MCF7 cells after 72 hrs by MTT assay; assay type: functional, cell-based; conditions: MCF7, 72 h; how it was run: as §3
[8] = system: Nucleic Acid; test: Binding affinity to calf thymus DNA assessed as change in melting temperature at drug/base pair ratio of 0.5 by UV-visible spectrophotometric analysis; assay type: nucleic-acid assay; conditions: Bos taurus; how it was run: as §1
[9] = system: Nucleic Acid; test: Binding affinity to AT rich site of Pvu2 DNA by densitometric analysis; assay type: nucleic-acid assay
How it was run: (§4)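 265 bp EcoRI/PvuII pBluescript fragment, 3′-end labeled with α-[32P]dATP by Klenow. Compounds at increasing concentrations pre-equilibrated with DNA 15 min at 37 °C, then DNase I (final 0.002 unit/mL) in 20 mM NaCl, 2 mM MgCl2, 2 mM MnCl2, pH 7.3, 4 min digestion; products resolved on denaturing 8% polyacrylamide/8 M urea gel, G-track for base positions.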

[10] = target: T1, DNA topoisomerase 1 (Homo sapiens) (UniProt P11387); test: Inhibition of human topoisomerase 1-mediated supercoiled pUC19 plasmid DNA relaxation at 10 uM incubated for 45 mins followed by enzyme addition measured after 30 mins by agarose gel electrophoresis
T1 sequence (whole entry): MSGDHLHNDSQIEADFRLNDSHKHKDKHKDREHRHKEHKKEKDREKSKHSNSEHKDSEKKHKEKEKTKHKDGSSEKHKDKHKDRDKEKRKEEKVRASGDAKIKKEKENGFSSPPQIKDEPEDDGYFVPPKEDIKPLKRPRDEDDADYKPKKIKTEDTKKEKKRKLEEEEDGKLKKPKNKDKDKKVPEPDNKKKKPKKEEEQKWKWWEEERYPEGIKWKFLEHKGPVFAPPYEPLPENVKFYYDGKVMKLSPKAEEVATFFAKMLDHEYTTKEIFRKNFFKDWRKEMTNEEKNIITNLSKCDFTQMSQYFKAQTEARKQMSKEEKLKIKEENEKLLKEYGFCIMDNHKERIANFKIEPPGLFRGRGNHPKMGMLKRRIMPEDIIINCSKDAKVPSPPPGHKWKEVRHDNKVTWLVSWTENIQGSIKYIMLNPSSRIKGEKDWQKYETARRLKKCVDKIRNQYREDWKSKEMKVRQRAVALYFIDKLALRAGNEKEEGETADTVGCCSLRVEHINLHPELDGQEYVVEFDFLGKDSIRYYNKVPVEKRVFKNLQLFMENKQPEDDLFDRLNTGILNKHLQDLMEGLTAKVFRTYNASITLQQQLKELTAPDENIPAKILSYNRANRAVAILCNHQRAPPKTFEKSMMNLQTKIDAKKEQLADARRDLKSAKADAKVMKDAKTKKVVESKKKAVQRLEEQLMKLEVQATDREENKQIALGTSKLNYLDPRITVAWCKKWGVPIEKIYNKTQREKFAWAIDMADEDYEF
How it was run: (§5)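 Graded compound concentrations preincubated with supercoiled pUC19, then 4 units human topoisomerase I, 37 °C for 45 min in relaxation buffer; stopped with 0.25% SDS and 250 μg/mL proteinase K, 30 min at 50 °C; 1% agarose gel without ethidium bromide, 2 h at 120 V in TBE, then stained with ethidium bromide.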

[11] = system: MOLT-4; test: Cytotoxicity against human MOLT4 cells after 72 hrs by MTT assay; assay type: functional, cell-based; conditions: MOLT-4, 72 h; how it was run: as §3
[12] = system: Nucleic Acid; test: Binding affinity to Poly (dAdT)2 DNA assessed as DNA intercalation at 20 uM by circular dichroism spectra analysis; assay type: nucleic-acid assay
How it was run: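 CD: compound titrated against poly(dAdT)2, or poly(dAdT)2 titrated with compound from 1 to 200 μM, in BPE buffer (pH 7.1); spectra from 480 to 230 nm in 10 mm quartz cell at 20 °C; peak position and intensity followed.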

[13] = system: NCI-H460; test: Cytotoxicity against human H460 cells after 72 hrs by MTT assay; assay type: functional, cell-based; conditions: NCI-H460, 72 h; how it was run: as §3
[14] = system: HCT-116; test: Induction of cell cycle arrest in human HCT116 cells assessed as accumulation at G1 phase after 24 to 48 hrs by propidium iodide based flow cytometry; assay type: functional; how it was run: as §2
[15] = system: SW-620; test: Cytotoxicity against human SW620 cells after 72 hrs by MTT assay; assay type: functional, cell-based; conditions: SW-620, 72 h; how it was run: as §3
[16] = target: DNA topoisomerase 2-alpha (Homo sapiens) (UniProt P11388); test: Inhibition of human topoisomerase 2-mediated DNA cleavage at 50 uM incubated for 45 mins followed by enzyme addition measured after 30 mins by agarose gel electrophoresis
Sequence of DNA topoisomerase 2-alpha (Homo sapiens) (P11388 whole entry): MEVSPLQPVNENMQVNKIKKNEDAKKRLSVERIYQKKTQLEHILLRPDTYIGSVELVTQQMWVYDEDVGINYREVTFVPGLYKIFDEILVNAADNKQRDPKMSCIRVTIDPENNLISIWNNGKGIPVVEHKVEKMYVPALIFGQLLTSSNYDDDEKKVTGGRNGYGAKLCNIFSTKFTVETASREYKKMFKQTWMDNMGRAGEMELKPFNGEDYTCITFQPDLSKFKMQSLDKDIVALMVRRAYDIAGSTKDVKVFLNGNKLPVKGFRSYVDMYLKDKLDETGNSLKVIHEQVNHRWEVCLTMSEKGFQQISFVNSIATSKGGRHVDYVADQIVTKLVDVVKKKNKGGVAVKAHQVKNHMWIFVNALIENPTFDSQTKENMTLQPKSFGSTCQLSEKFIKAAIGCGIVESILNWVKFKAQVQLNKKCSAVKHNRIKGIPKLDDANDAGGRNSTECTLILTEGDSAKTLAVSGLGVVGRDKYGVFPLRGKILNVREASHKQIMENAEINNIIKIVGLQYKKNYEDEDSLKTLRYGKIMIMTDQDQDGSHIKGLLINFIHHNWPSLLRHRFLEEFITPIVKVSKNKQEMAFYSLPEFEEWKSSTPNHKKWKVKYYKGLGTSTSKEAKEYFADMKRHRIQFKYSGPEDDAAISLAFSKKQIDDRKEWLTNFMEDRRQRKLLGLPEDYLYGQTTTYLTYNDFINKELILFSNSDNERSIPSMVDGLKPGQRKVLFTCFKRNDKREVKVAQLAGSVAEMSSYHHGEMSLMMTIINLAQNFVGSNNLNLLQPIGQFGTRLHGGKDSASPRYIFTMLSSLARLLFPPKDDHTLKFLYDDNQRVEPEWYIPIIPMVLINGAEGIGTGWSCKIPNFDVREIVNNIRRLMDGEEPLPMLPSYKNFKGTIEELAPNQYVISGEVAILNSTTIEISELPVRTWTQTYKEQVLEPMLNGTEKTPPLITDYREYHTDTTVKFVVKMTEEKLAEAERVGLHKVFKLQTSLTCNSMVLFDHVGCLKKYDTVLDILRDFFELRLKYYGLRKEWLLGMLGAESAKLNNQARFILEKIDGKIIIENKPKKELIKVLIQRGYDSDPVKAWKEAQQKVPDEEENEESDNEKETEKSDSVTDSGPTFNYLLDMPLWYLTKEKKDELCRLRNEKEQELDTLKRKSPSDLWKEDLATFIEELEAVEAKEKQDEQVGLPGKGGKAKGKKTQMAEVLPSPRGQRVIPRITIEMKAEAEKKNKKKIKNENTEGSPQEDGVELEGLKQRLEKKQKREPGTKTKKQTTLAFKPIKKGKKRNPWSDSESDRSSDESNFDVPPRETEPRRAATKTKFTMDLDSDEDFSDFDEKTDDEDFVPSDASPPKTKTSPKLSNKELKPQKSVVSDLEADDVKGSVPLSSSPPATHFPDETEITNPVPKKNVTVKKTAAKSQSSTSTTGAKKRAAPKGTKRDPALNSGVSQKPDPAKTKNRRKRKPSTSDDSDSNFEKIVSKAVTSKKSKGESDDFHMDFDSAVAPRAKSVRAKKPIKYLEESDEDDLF
How it was run: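 Compounds (50 μM) incubated with 350 ng supercoiled pUC19 before topoisomerase II addition; gel quantified for percentage poisoning normalized to etoposide at the same concentration.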

[17] = system: Nucleic Acid; test: Binding affinity to Poly (dAdT)2 DNA assessed as change in melting temperature at drug/base pair ratio of 0.01 by UV-visible spectrophotometric analysis; assay type: nucleic-acid assay; how it was run: as §1
[18] = system: Nucleic Acid; test: Binding affinity to calf thymus DNA assessed as change in melting temperature at drug/base pair ratio of 0.01 by UV-visible spectrophotometric analysis; assay type: nucleic-acid assay; conditions: Bos taurus; how it was run: as §1
[19] = system: Nucleic Acid; test: Binding affinity to Poly (dAdT)2 DNA assessed as change in melting temperature at drug/base pair ratio of 0.05 by UV-visible spectrophotometric analysis; assay type: nucleic-acid assay; how it was run: as §1
[20] = system: Nucleic Acid; test: Binding affinity to Poly (dAdT)2 DNA assessed as change in melting temperature at drug/base pair ratio of 0.025 by UV-visible spectrophotometric analysis; assay type: nucleic-acid assay; how it was run: as §1
[21] = target: T1, DNA topoisomerase 1 (Homo sapiens); test: Inhibition of human topoisomerase 1-mediated DNA cleavage at 10 uM incubated for 45 mins followed by enzyme addition measured after 30 mins by agarose gel electrophoresis
How it was run: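 Topo I cleavage run like the relaxation assay (pUC19, 4 units human topoisomerase I, 37 °C, 45 min; SDS/proteinase K stop), but samples run on 1% agarose gel containing ethidium bromide; camptothecin 20 μM as poisoning control.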

[22] = system: Nucleic Acid; test: Binding affinity to calf thymus DNA assessed as change in melting temperature at drug/base pair ratio of 0.25 by UV-visible spectrophotometric analysis; assay type: nucleic-acid assay; conditions: Bos taurus; how it was run: as §1
[23] = system: Nucleic Acid; test: Binding affinity to calf thymus DNA assessed as change in melting temperature at drug/base pair ratio of 0.025 by UV-visible spectrophotometric analysis; assay type: nucleic-acid assay; conditions: Bos taurus; how it was run: as §1
[24] = system: Nucleic Acid; test: Binding affinity to radiolabeled Pvu2 DNA after 15 mins by Dnase1 footprinting assay; assay type: nucleic-acid assay; how it was run: as §4
[25] = system: Nucleic Acid; test: Binding affinity to calf thymus DNA assessed as change in melting temperature at drug/base pair ratio of 0.1 by UV-visible spectrophotometric analysis; assay type: nucleic-acid assay; conditions: Bos taurus; how it was run: as §1
[26] = system: HCT-116; test: Induction of cell cycle arrest in human HCT116 cells assessed as accumulation at G1 phase at 1 to 5 uM by propidium iodide based flow cytometry; assay type: functional; conditions: TDE = time-dependent effect; how it was run: as §2
[27] = target: T1, DNA topoisomerase 1 (Homo sapiens); test: Inhibition of human topoisomerase 1-mediated supercoiled pUC19 plasmid DNA relaxation at 0.5 to 2 uM incubated for 45 mins followed by enzyme addition measured after 30 mins by agarose gel electrophoresis; how it was run: as §5
[28] = target: T1, DNA topoisomerase 1 (Homo sapiens); test: Inhibition of human topoisomerase 1-mediated supercoiled pUC19 plasmid DNA relaxation at 50 uM incubated for 45 mins followed by enzyme addition measured after 30 mins by agarose gel electrophoresis; how it was run: as §5
[29] = system: HCT-116; test: Induction of cell cycle arrest in human HCT116 cells assessed as accumulation at G1 phase at 5 uM after 24 to 48 hrs by propidium iodide based flow cytometry; assay type: functional; how it was run: as §2

| Compound | Activity [1] | Activity [3] | Activity [4] | IC50 [6] [nM] | IC50 [7] [nM] | ΔTm [8] [°C] | Activity [9] | inhibition [10] | IC50 [11] [nM] | IC50 [13] [nM] | Activity [14] | IC50 [15] [nM] | inhibition [16] | inhibition [21] | ΔTm [22] [°C] | Activity [24] | Activity [26] | also measured |
| --- | --- | --- | --- | --- | --- | --- | --- | --- | --- | --- | --- | --- | --- | --- | --- | --- | --- | --- |
| O=C(Nc1ccc(C2=NCCN2)cc1)c1sc2cc(C3=NCCN3)ccc2c1Cl | Active | tde | Dose-dependent effect | 1700 | 1500 | 28.4 | Active | Active | 1900 | 2600 | Dose-dependent effect | 1400 | Active | Active | 23.9 | Active | tde | ΔTm [2]: 18.6 °C; ΔTm [5]: 27.4 °C; Activity [12]: Active; ΔTm [17]: 1 °C; ΔTm [18]: 1 °C; ΔTm [19]: 5.9 °C; ΔTm [20]: 2 °C; ΔTm [23]: 2 °C; ΔTm [25]: 7.9 °C |
| O=c1[nH]c2ccccc2c2c1sc1cc(C3=NCCN3)ccc12 | – | – | – | 1300 | 1500 | 14.6 | inactive | – | 800 | 1200 | – | 1200 | Active | Active | 11 | Active | – | inhibition [27]: Active |
| O=C(Nc1ccccc1)c1sc2cc(C3=NCCN3)ccc2c1Cl | inactive | – | – | 2800 | 2000 | 3.8 | inactive | – | 2000 | 1400 | – | 1300 | Active | – | 3 | Active | – | inhibition [28]: Active |
| O=C(Nc1ccc(C2=NCCN2)cc1)c1sc2ccccc2c1Cl | inactive | tde | Dose-dependent effect | 1800 | 1600 | 6.8 | inactive | Active | 2100 | 1000 | Dose-dependent effect | 1200 | Active | – | 5 | Active | tde | Activity [29]: Active |
